# Measurements from paper PMC7669743 (Inorganic chemistry, 2020).
# Like-named read-outs stand apart in the source and are kept apart here. Marks after values point to notes of the source that are not given here.
# Assays:
# [1] = tested on: SK-MEL-28 malignant melanoma cells; assay: Dark cytotoxicity and photocytotoxicity in normoxia; format: cell-based, human
# SK-MEL-28 cells = assay: Dark cytotoxicity and photocytotoxicity in hypoxia; format: cell-based, human; conditions: for EC50: read-out: dark EC50 in hypoxia, hypoxia 1% O2, dark
# Method in brief: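 SK-MEL-28 melanoma cells, 10,000 per well, pre-incubated 2–3 h at 1% O2 (5% CO2, 37 °C). Dosed 1 nM–300 μM, held 21–26 h at 1% O2, then film-sealed and given dark or light treatment. Cells returned to normoxia for 2 days, then resazurin (~60 μM final) for 4 h. EC50 came from zero-bottom log-logistic fits, PI as dark/light EC50.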
# [2] = cited from earlier work
# [3] = Solubility in high ionic strength aqueous media; format: physicochemical; conditions: for solubility in aqueous media relative to the dmb analogs: high ionic strength aqueous media, in words; for solubility in high ionic strength aqueous media: fully soluble
# Lipophilicity = format: physicochemical; conditions: pH 7.4, phosphate buffer / 1-octanol, chloride salts
# Method in brief: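 Modified shake-flask method. 10 mM saline-free phosphate buffer (pH 7.4) and 1-octanol were mutually pre-saturated at 1:4 by shaking at 230 rpm for 24 h (~20 °C). Chloride salts at 50 μM in saturated octanol plus saturated buffer (1:1) were shaken 200 times and centrifuged (~10,000 × g, 2 min). Each phase was read by absorbance at its longest-wavelength maximum (400–600 nm) against a standard curve. Log D is the log of the octanol/buffer concentration ratio.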
# [4] = cited from earlier work; remark: listed apart in the source
# [5] = tested on: amelanotic SK-MEL-28 human cells; assay: Fluence dependence of photocytotoxicity in normoxia; format: cell-based
# female C57BL/6J mice = assay: Maximum tolerated dose; conditions: intraperitoneal, doses 25–200 mg kg^−1, 2-week observation
# [6] = Singlet oxygen sensitization quantum yield; format: physicochemical; conditions: acetonitrile
# Method in brief: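 PF6- salts were used at 5–20 μM in acetonitrile distilled over calcium hydride, air-saturated. The 1O2 phosphorescence band (~1276 nm) was integrated using NIR PMT detection. Quantum yield was calculated by relative actinometry against [Ru(bpy)3]2+ (Φ = 0.56, aerated MeCN), using emission integrals and absorbance at the excitation wavelength. The refractive-index ratio was 1 because both solutions were in acetonitrile.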
# [7] = read-out: dark EC50, dark (sham) treatment, SK-MEL-28
# [8] = read-out: light EC50, visible light, visible 400–700 nm, 100 J cm^−2, ~20 mW cm^−2
molecule,measurement,setting,value
[Os(bpy)2(IP-2T)]Cl2 [1–2T],EC50,[1]; [7],42.2 µM
same,EC50,SK-MEL-28 cells,76.9 µM
[Os(phen)2(IP-4T)]Cl2,PIvis in hypoxia,"[2]; hypoxia, visible light",90
[Os(bpy)2(IP-3T)]Cl2 [1–3T],solubility in aqueous media relative to the dmb analogs,[3],less soluble
same,EC50,[1]; [7],45.8 µM
same,EC50,SK-MEL-28 cells,71.9 µM
same,log Do/w,Lipophilicity,amphiphilic
"Cc1cccc(-c2cccc(C)n2)n1.Cc1cccc(-c2cccc(C)n2)n1.[Cl-].[Cl-].[Ru+2].c1ccc2c(-c3nc4c5cccnc5c5ncccc5c4[nH]3)cccc2c1 [[Ru(6,6′-dmb)2(1-NIP)]Cl2]",PI (PIvis) in hypoxia,"[2]; 1% O2, visible light",15
[Os(dmb)2(IP-3T)]Cl2 [2–3T],solubility in high ionic strength aqueous media,[3],≥ 1200 µM
"[Os+2].c1ccc(-c2ccccn2)nc1.c1ccc(-c2ccccn2)nc1.c1ccc(-c2ccccn2)nc1 [[Os(bpy)3]^2+, [Os(bpy)3]Cl2, reference compound]",singlet oxygen quantum yield ΦΔ,"[4]; acetonitrile, room temperature, excitation 479 nm, literature value ref 83",0.22 (479)^a
same,EC50,[1]; [7],> 100 µM
[Os(bpy)2(IP-4T)]Cl2 [1–4T],fold improvement over 2–4T,"[5]; PDT dose product EC50, normoxia",≥ 5 fold
same,photocytotoxic activity at the lowest tested fluence,"[5]; normoxia, 10 J cm^−2, both wavelengths (523 and 633 nm)",Submicromolar
same,maximum tolerated dose (MTD),female C57BL/6J mice,≥ 200 mg/kg
same,solubility in aqueous media relative to the dmb analogs,[3],less soluble
same,singlet oxygen quantum yield ΦΔ,[6],70%
same,phototherapeutic index PIgreen,"[1]; green 523 nm, ratio of dark to light EC50",6700
same,EC50,[1]; [7],71.9 µM
same,EC50,"[1]; read-out: light EC50, green light, green 523 nm, 100 J cm^−2",~0.01 µM
same,EC50,"[1]; read-out: light EC50, red light, red 633 nm, 100 J cm^−2",~0.01 µM
same,EC50,[1]; [8],0.00131 µM
same,phototherapeutic index PIvis,"[1]; visible light, ratio of dark to light EC50","55,000"
same,phototherapeutic index (PI) in hypoxia,"SK-MEL-28 cells; hypoxia 1% O2, across the three light conditions",~70
same,EC50,SK-MEL-28 cells,55.3 µM
[Os(dmb)2(IP-4T)]Cl2 [2–4T],maximum tolerated dose (MTD),female C57BL/6J mice,≥ 200 mg/kg
same,solubility in high ionic strength aqueous media,[3],≥ 1200 µM
same,singlet oxygen quantum yield ΦΔ,[6],56%
same,EC50,[1]; [8],0.071 µM
same,PIgreen in hypoxia,"SK-MEL-28 cells; hypoxia 1% O2, green light",15
[Ru+2].c1ccc(-c2ccccn2)nc1.c1ccc(-c2ccccn2)nc1.c1ccc(-c2ccccn2)nc1 [[Ru(bpy)3]^2+],singlet oxygen quantum yield ΦΔ of the standard,[4]; aerated MeCN,0.56
"[Os(dmb)3](Cl)2 [[Os(dmb)3]^2+, reference compound]",EC50,[1]; [7],> 100 µM
